Data set [1] can be described thus: Metabolic stability in human liver microsomes assessed as intrinsic clearance.
Data set [2] is described as follows: Lipophilicity, log D of compound. It counts as physicochemical. The settings on record: octanol/water.
A short description of data set [3]: Free drug concentration in mouse brain harboring Kcnt1 L/L mutant at 30 mg/kg, sc. It counts as ADME, organism-based. The note with it: in vivo.
Data set [4] in a line: Half life in CD-1 mouse at 0.5 mg/kg, iv. The settings on record: in vivo. It counts as ADME, organism-based. The essentials: (§1)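 CD-1 mice given a single 0.5 mg/kg IV dose in 10% DMSO, 10% Solutol, 80% water. Clearance, Vdss and half-life derived from plasma concentration–time data.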
A short description of data set [5]: Volume of distribution at steady state in CD-1 mouse at 0.5 mg/kg, iv. It counts as ADME, organism-based. The settings on record: in vivo, read-out: Vdss. The essentials: as §1
A short description of data set [6]: Oral bioavailability in CD-1 mouse at 30 mg/kg. It counts as ADME, organism-based. The note with it: in vivo.
A short description of data set [7]: Free drug concentration in wildtype CD-1 mouse brain at 150 mg/kg, sc. The note with it: in vivo.
Data set [8] can be described thus: Clearance in CD-1 mouse at 0.5 mg/kg, iv. It counts as ADME, organism-based. The settings on record: in vivo. The essentials:
as §1

With `C[C@H](NC(=O)c1cc(C(F)(F)F)nn1C)c1nc(-c2ccnc(C3CC3)c2)no1`, in data set [1], the CLint is below 9.6 µL/min/mg. This compound also yielded a logD in data set [2] of 4.1.
Regarding `C[C@H](NC(=O)c1cc(C(F)(F)F)nn1C)c1nc(-c2ccnc(C(F)(F)F)c2)no1`, in data set [3], the “Drug uptake(free)” value was determined as 270 nM. The same compound had a half-life in data set [4] above 20 h. In addition, the CLint in data set [1] is below 9.6 µL/min/mg. For the same compound, in data set [5], the Vd stood at 1.88 L/kg. The bioavailability in data set [6] worked out at 100%. For the same compound, in data set [7], the Drug uptake came to 1204 nM. The compound further displayed a logD in data set [2] of 3.6. Moreover, the clearance in data set [8] was found to be 2 mL/min/kg.
With `C[C@H](NC(=O)c1cc(C(F)(F)F)nn1C)c1nc(-c2ccnc(N3CCCC3)c2)no1`, the CLint in data set [1] worked out at 48 µL/min/mg. This compound registered a logD in data set [2] of 4.2.
As for `CNc1cc(-c2noc([C@H](C)NC(=O)c3cc(C(F)(F)F)nn3C)n2)ccn1`, the CLint in data set [1] came to 28 µL/min/mg. The compound also showed a logD in data set [2] of 3.4.
Regarding `C[C@H](NC(=O)c1cc(C(F)(F)F)nn1C)c1nc(-c2ccnc(C(F)F)c2)no1`, in data set [1], the CLint is below 9.6 µL/min/mg. The compound further had a pH-dependent lipophilicity (logD) in data set [2] of 3.4.
As for `COCc1cc(-c2noc([C@H](C)NC(=O)c3cc(C(F)(F)F)nn3C)n2)ccn1`, the CLint in data set [1] was below 9.6 µL/min/mg. The compound also had a log distribution coefficient (logD) in data set [2] of 3.
The matching figures for `COc1cc(-c2noc([C@H](C)NC(=O)c3cc(C(F)(F)F)nn3C)n2)cc(C)n1`: 10 µL/min/mg and 4.4.
In the case of `Cc1cc(-c2noc([C@H](C)NC(=O)c3cc(C(F)(F)F)nn3C)n2)ccn1`, the CLint in data set [1] was below 9.6 µL/min/mg. In data set [2], this compound yielded a logD of 3.3.
As to `C[C@H](NC(=O)c1cc(C(F)(F)F)nn1C)c1nc(-c2ccnc(N(C)C)c2)no1`, in data set [1], the CLint came out at 56 µL/min/mg. The compound also returned a logD in data set [2] of 3.9.
Taken in the same sequence, the figures for `COC(C)(C)c1cc(-c2noc([C@H](C)NC(=O)c3cc(C(F)(F)F)nn3C)n2)ccn1` were 21 µL/min/mg and 3.8.
For the compound `COc1cc(-c2noc([C@H](C)NC(=O)c3cc(C(F)(F)F)nn3C)n2)ccn1`, the CLint in data set [1] was below 9.6 µL/min/mg. Besides, the logD in data set [2] amounted to 3.4.

Usually logD stands for the decadic logarithm of the distribution of all forms, ionised or not, between an organic phase and buffer at a given pH. Low readings indicate a more hydrophilic compound, high ones a more lipophilic compound. As usually defined, the half-life is how long it takes for the measured level to halve. The low end stands for rapid decline, the high end for slow decline. As usually defined, the bioavailability is dose-corrected exposure relative to a reference, in per cent. Lower therefore signals poor availability. As usually defined, the clearance is the volume of plasma or blood freed of the substance per unit of time. Low readings indicate inefficient removal, high ones efficient removal.
